Data set [1] deals with Amyloid-beta precursor protein (Homo sapiens) (UniProt P05067). Briefly: Inhibition of HFIP-pretreated amyloid beta (1 to 42) (unknown origin) self-aggregation at 20 uM after 72 hrs by uranyl acetate staining based transmission electron microscopy. In outline: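 Aβ1-42 was incubated alone or with compound for 72 h at 37 °C. Fibril formation was then examined by transmission electron microscopy, with curcumin as positive control.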

For data set [2] the target is unchanged. Briefly: Inhibition of HFIP-pretreated amyloid beta (1 to 42) (unknown origin) self-aggregation at 20 uM after 48 hrs by thioflavin-T fluorescence assay.
The nature of data set [3]: Metal chelating activity assessed as compound-Cu2+ complex formation by measuring decrease in absorption with spectral shift to red end at 25 uM incubated for 5 mins in presence of 25 uM CuCl2 by UV-visible spectrophotometry.
Data set [4] can be described thus: Metal chelating activity assessed as compound-Fe2+ complex formation at 25 uM incubated for 5 mins in presence of 25 uM FeSO4 by UV-visible spectrophotometry.
Data set [5] in a line: Metal chelating activity assessed as compound-Zn2+ complex formation at 25 uM incubated for 5 mins in presence of 25 uM ZnCl2 by UV-visible spectrophotometry.
A short description of data set [6]: AUC (0 to infinity) in Sprague-Dawley rat blood dialysis at 25 mg/kg, iv by HPLC analysis. The class given is ADME, organism-based. Also noted: dose 25 mg/kg, route intravenous, time infinity. Conditions: blood dialysate. In outline:
(§1)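 Male Sprague–Dawley rats were given a single intravenous dose of 25 mg/kg. Drug levels were followed by microdialysis of blood and brain, alongside plasma. AUC0–t, AUC0–∞, MRT and CLz were derived from the concentration–time curves, n=6, reported as mean ± SD.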

The subject of another data set is MCF7. Briefly: Cytotoxicity against human MCF7 cells assessed as reduction in cell viability incubated for 24 hrs by MTT assay. To be noted: MCF7, 24 h. It is filed as cell-based. (In general: Tetrazolium assays rely on reduction of a dye to a coloured formazan, in cell work by metabolically active cells.)
In data set [7] the target is Amyloid-beta precursor protein (Homo sapiens) (UniProt P05067). Briefly: Inhibition of HFIP-pretreated amyloid beta (1 to 42) (unknown origin) self- aggregation at 20 uM after 72 hrs by thioflavin-T fluorescence assay relative to control.
Data set [8] is described as follows: AUC (0 to infinity) in Sprague-Dawley rat plasma at 25 mg/kg, iv by HPLC analysis. It is filed as ADME, organism-based. Also noted: dose 25 mg/kg, time infinity, route intravenous. In outline:
as §1

In data set [9] the target is Voltage-gated inwardly rectifying potassium channel KCNH2 (Homo sapiens, UniProt Q12809). Briefly: Inhibition of human ERG expressed in CHO cells incubated for 1 min at -80 mV holding potential by manual patch clamp assay. The class given is cell-based.
The species named for data set [10] is Danio rerio. Briefly: Cognition enhancement in aluminium chloride-induced Alzheimer's disease zebra fish model assessed as Dyskinesia recovery rate at 1 uM treated from 3 dpf to 5 dpf relative to control. The class given is functional. The gist of the method: (§2)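 Zebrafish larvae were exposed to 150 µM AlCl₃ from 3 to 5 dpf and co-treated with compound at 1, 5 or 25 µM over the same window, 30 fish per group. DRR and RE values were calculated from the average swimming speed of treated fish.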

Data set [11] can be described thus: MRT in Sprague-Dawley rat plasma at 25 mg/kg, iv by HPLC analysis. The class given is ADME, organism-based. In outline: as §1
The species named for data set [12] is Danio rerio. Briefly: Cognition enhancement in aluminium chloride-induced Alzheimer's disease zebra fish model assessed as Response efficiency at 25 uM treated from 3 dpf to 5 dpf relative to control. The class given is functional. The gist of the method:
as §2

Data set [13] in a line: AUC (0 to infinity) in Sprague-Dawley rat brain at 25 mg/kg, iv by HPLC analysis. It is filed as ADME, organism-based. Also noted: dose 25 mg/kg, route intravenous, time infinity. The gist of the method:
as §1

Data set [14] is filed under the species Danio rerio. Briefly: Cognition enhancement in aluminium chloride-induced Alzheimer's disease zebra fish model assessed as Response efficiency at 1 uM treated from 3 dpf to 5 dpf relative to control. It is filed as functional. The gist of the method: as §2
The nature of data set [15]: Ratio of drug level in Sprague-Dawley rat brain to plasma at 25 mg/kg, iv by HPLC analysis. It is filed as ADME, organism-based. To be noted: read-out: BPR. In outline: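 Male Sprague–Dawley rats received 25 mg/kg intravenously, with blood and brain sampled by microdialysis. The brain/plasma exposure ratio was calculated from AUC0–∞ measured in brain and plasma dialysates.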

The target in data set [16] is Amyloid-beta precursor protein (Homo sapiens) (UniProt P05067). Briefly: Inhibition of HFIP-pretreated amyloid beta (1 to 42) (unknown origin) self-aggregation at 20 uM after 24 hrs by thioflavin-T fluorescence assay relative to control.
Data set [17] is described as follows: AUC (0 to t) in Sprague-Dawley rat brain at 25 mg/kg, iv by HPLC analysis. It is filed as ADME, organism-based. In outline: as §1
For data set [18], the species on record is Danio rerio. Briefly: Cognition enhancement in aluminium chloride-induced Alzheimer's disease zebra fish model assessed as Dyskinesia recovery rate treated from 3 dpf to 5 dpf. It is filed as functional, organism-based. In outline: as §2
Data set [19] deals with Mus musculus. Briefly: Cognition enhancement in aluminium trichloride-induced amnesia mouse model assessed as error times at 0.5 mg/kg administered via gastric gavage for 30 days by SMG-2 programmable water maze test (reference value: 20.7 +/- 4.8 secs). It is filed as functional.
Data set [20] relates to Mus musculus. Briefly: Cognition enhancement in aluminium trichloride-induced amnesia mouse model assessed as error times at 2 mg/kg administered via gastric gavage for 30 days by SMG-2 programmable water maze test (reference value: 20.7 +/- 4.8 secs). It is filed as functional.
Data set [21] in a line: Stability of compound in human plasma measured up to 60 mins by HPLC analysis. The class given is ADME, cell-free. Conditions: 1 h. In outline: (§3)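 The compound was incubated separately in human plasma, human liver microsomes, simulated gastric fluid and simulated intestinal fluid. Remaining compound was quantified by HPLC at 5, 15, 30, 45 and 60 min.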
Data set [22] can be described thus: Apparent clearance in Sprague-Dawley rat blood dialysis at 25 mg/kg, iv by HPLC analysis. Conditions: blood dialysate, read-out: CL(app). The class given is ADME, organism-based. The gist of the method: as §1
A short description of data set [23]: AUC (0 to t) in Sprague-Dawley rat plasma at 25 mg/kg, iv by HPLC analysis. It is filed as ADME, organism-based. In outline: as §1
Data set [24] can be described thus: Stability of the compound in simulated gastric fluid measured up to 60 mins by HPLC analysis. Conditions: simulated gi fluid, 1 h. The class given is ADME. The gist of the method: as §3
The subject of data set [25] is Mus musculus. Briefly: Cognition enhancement in aluminium trichloride-induced amnesia mouse model assessed as error times at 8 mg/kg administered via gastric gavage for 30 days by SMG-2 programmable water maze test (reference value: 20.7 +/- 4.8 secs). The class given is functional.
The nature of data set [26]: Stability of the compound in simulated intestinal fluid measured up to 60 mins by HPLC analysis. It is filed as ADME. Conditions: simulated gi fluid, 1 h. In outline: as §3
For the next data set, the system named is A549. Briefly: Cytotoxicity against human A549 cells assessed as reduction in cell viability incubated for 24 hrs by MTT assay. It is filed as cell-based. Conditions: A549, 24 h.
Data set [27] deals with Mus musculus. Briefly: Cognition enhancement in scopolamine-induced amnesia mouse model assessed as total swimming distance at 25 mg/kg, iv administered once daily for 18 days measured after 50 mins at 5th day of training session by Morris water maze test (reference value: 785+/-351 cm). The class given is functional.
Data set [28] can be described thus: Stability of compound in human liver microsomes measured up to 60 mins by HPLC analysis. Conditions: 1 h. It is filed as ADME, Microsome. In outline: as §3
In general terms: Liver microsomes are a subcellular fraction often used to study metabolism.

Data set [29] deals with Mus musculus. Briefly: Cognition enhancement in aluminium trichloride-induced amnesia mouse model assessed as total swimming time at 8 mg/kg administered via gastric gavage for 30 days by SMG-2 programmable water maze test (reference value: 115 +/- 19 secs). It is filed as functional.
Data set [30] can be described thus: AUC (0 to t) in Sprague-Dawley rat blood dialysis at 25 mg/kg, iv by HPLC analysis. It is filed as ADME, organism-based. Conditions: blood dialysate. In outline: as §1
Data set [31] can be described thus: MRT in Sprague-Dawley rat brain at 25 mg/kg, iv by HPLC analysis. It is filed as ADME, organism-based. In outline:
as §1

Data set [32] can be described thus: MRT in Sprague-Dawley rat blood dialysis at 25 mg/kg, iv by HPLC analysis. To be noted: blood dialysate. The class given is ADME, organism-based. In outline:
as §1

Data set [33] deals with Mus musculus. Briefly: Cognition enhancement in aluminium trichloride-induced amnesia mouse model assessed as total swimming time at 0.5 mg/kg administered via gastric gavage for 30 days by SMG-2 programmable water maze test (reference value: 115 +/- 19 secs). It is filed as functional.
In data set [34] the test system is Mus musculus. Briefly: Cognition enhancement in scopolamine-induced amnesia mouse model assessed as escape latency at 25 mg/kg, iv administered once daily for 18 days measured after 50 mins at 5th day of training session by Morris water maze test (reference value: 63.2+/-21.1 secs). It is filed as functional.
In a further data set the test system is N2a. Briefly: Cytotoxicity against mouse Neuro2a cells assessed as reduction in cell viability incubated for 24 hrs by MTT assay. It is filed as cell-based.
A short description of data set [35]: Apparent clearance in Sprague-Dawley rat plasma at 25 mg/kg, iv by HPLC analysis. It is filed as ADME, organism-based. To be noted: read-out: CL(app). In outline:
as §1

For data set [36], the species on record is Danio rerio. Briefly: Cognition enhancement in aluminium chloride-induced Alzheimer's disease zebra fish model assessed as Dyskinesia recovery rate at 25 uM treated from 3 dpf to 5 dpf relative to control. It is filed as functional. In outline: as §2
The species named for data set [37] is Danio rerio. Briefly: Cognition enhancement in aluminium chloride-induced Alzheimer's disease zebra fish model assessed as Response efficiency at 5 uM treated from 3 dpf to 5 dpf relative to control. It is filed as functional. The gist of the method: as §2
For data set [38], the species on record is Danio rerio. Briefly: Cognition enhancement in aluminium chloride-induced Alzheimer's disease zebra fish model assessed as Dyskinesia recovery rate at 5 uM treated from 3 dpf to 5 dpf relative to control. It is filed as functional. In outline:
as §2

Calls of active or inactive are those of the source. No cut-off for these calls is given here.

Chain of Amyloid-beta precursor protein (Homo sapiens) (P05067 whole entry): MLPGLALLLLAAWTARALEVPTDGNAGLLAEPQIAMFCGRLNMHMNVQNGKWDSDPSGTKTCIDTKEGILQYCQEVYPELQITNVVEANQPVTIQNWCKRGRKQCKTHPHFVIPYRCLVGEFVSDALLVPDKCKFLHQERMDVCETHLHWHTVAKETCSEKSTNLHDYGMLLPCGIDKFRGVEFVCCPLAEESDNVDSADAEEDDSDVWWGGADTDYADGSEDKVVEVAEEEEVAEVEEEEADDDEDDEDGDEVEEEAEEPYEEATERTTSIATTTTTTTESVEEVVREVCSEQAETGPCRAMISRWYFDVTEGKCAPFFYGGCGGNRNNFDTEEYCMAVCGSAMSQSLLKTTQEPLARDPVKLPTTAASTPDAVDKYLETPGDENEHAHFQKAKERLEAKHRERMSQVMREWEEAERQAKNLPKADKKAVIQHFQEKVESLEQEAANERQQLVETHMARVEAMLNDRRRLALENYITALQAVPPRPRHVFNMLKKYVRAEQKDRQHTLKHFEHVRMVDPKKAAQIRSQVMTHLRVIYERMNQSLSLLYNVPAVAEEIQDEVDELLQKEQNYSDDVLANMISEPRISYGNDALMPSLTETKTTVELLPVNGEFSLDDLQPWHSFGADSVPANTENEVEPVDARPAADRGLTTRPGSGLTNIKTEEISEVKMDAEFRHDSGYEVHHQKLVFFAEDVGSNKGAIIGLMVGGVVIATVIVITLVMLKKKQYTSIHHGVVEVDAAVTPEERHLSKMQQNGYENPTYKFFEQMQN
Chain of Voltage-gated inwardly rectifying potassium channel KCNH2 (Q12809 whole entry): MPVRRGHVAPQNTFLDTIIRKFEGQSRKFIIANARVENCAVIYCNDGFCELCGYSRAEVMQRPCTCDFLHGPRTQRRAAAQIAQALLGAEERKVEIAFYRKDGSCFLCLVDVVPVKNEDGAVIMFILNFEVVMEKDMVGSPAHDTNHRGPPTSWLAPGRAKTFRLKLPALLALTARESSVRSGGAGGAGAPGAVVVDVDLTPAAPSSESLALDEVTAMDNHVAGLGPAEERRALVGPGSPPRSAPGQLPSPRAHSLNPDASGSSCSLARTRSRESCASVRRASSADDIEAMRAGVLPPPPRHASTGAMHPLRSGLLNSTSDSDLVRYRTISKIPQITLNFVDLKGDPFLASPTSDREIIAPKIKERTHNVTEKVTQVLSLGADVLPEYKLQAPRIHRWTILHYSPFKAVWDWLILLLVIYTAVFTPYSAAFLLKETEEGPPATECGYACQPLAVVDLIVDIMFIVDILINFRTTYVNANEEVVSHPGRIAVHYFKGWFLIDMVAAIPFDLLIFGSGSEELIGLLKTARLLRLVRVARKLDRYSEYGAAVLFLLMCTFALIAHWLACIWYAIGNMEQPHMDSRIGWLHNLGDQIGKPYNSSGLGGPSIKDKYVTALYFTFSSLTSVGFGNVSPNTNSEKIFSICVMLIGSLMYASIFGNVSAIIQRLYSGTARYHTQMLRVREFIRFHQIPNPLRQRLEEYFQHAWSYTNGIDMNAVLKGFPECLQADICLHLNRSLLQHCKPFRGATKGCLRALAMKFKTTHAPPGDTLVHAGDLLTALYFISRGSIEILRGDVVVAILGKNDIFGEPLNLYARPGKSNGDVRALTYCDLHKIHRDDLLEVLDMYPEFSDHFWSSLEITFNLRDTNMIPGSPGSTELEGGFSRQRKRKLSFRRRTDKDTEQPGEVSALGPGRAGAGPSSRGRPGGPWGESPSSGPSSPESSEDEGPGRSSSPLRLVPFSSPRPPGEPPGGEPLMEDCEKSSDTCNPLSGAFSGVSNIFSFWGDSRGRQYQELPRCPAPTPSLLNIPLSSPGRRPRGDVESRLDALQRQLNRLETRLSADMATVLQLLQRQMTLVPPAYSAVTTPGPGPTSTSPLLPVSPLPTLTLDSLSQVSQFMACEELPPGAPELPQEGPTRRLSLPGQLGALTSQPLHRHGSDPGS

One may read the inhibition as the change of the read-out against control, counted positive when it falls. Consider `COc1cc(/C=C/C(=O)CC(=O)/C=C/c2ccc(O)c(OC)c2)ccc1O`, for which, in [1], the inhibition result was “Active”.
For the compound `CC(c1cc(O)c2ncccc2c1)N(C)C` (stereo unspecified), the inhibition in data set [2] was 44%. In addition, the result in data set [3], in data set [4] and in [5] was Active. Further, the inhibition entry in data set [1] was “Active”.
What is called AUC(0-inf) is total exposure, with the tail of the curve extrapolated. Read a low AUC(0-inf) as low exposure. In general, IC50 refers to the concentration that inhibits the measured activity by half. A word on the MRT: it is a mean duration of stay, worked out from the concentration-time curve. The term AUC(0-t) denotes the area under the concentration-time curve up to a stated or last time point. Read a high AUC(0-t) as more exposure. Take `CCN(C)C(=O)Oc1cc(C(C)N(C)C)cc2cccnc12` (stereo unspecified): the AUC(0-inf) in [6] was 2450 ng·h/mL; in [8], 7460 ng·h/mL; in [13] it was 1270 ng·h/mL. Further, the inhibition in data set [2] was found to be 55.9%; in data set [7] it was 66.1%; in [16] it was 31.3%. Besides, the IC50 in the data set on MCF7 is greater than 20 µM; in data set [9], greater than 30 µM; in the data set with A549, greater than 20 µM; in the data set with N2a, greater than 20 µM. In addition, the Activity in the data set filed under Danio rerio [10] is 70.8%; in the data set filed under Danio rerio [12], 70.2%; in the data set listed under Danio rerio [14], 112.4%; in the data set filed under Danio rerio [18], “Dose-dependent effect”; in the data set on Mus musculus [27] it was 520 cm; in the data set filed under Danio rerio [36], 121%. Besides, the Activity is reported as 161.4% in the data set listed under Danio rerio [37] and 99.3% in the data set filed under Danio rerio [38]. The outcome in data set [3] and in data set [4] was inactive. Also, the MRT is 1.53 h in data set [11], 0.947 h in data set [31] and 1.16 h in data set [32]. Further, the Kp in data set [15] was found to be 0.524. In addition, the results for the AUC(0-t) in data set [17], in [23] and in data set [30] were 1260 ng·h/mL, 7410 ng·h/mL and 2430 ng·h/mL, respectively. The inhibition result in [1] is “Active”. Further, the Time is recorded as 15.1 s in the data set on Mus musculus [19]; 18.1 s in the data set with Mus musculus [20]; 16.8 s with Mus musculus [25]; 79 s with Mus musculus [29]; 73 s with Mus musculus [33]; 43.8 s in the data set on Mus musculus [34]. Besides, the Stability result in data set [21], in data set [24], in data set [26] and in [28] was “Stable” each time. The clearance in data set [22] was 190 mL/min/kg; in data set [35] it was 62 mL/min/kg.
